Reference: ChEMBL document CHEMBL3351634, “Novel sulfonamides bearing pyrrole and pyrrolopyrimidine moieties as carbonic anhydrase inhibitors: Synthesis, cytotoxic activity and molecular modeling” (Eur J Med Chem, 2014)

Assays:
Carbonic anhydrase 9 = Carbonic anhydrase 9 (Homo sapiens, UniProt Q16790); assay: Inhibition of human recombinant carbonic anhydrase 9 preincubated for 15 mins by stopped-flow CO2 hydrase assay
MCF7 [1] = assay: Cytotoxicity against human MCF7 cells assessed as cell survival at 10 uM after 48 hrs by sulforhodamine-B assay; format: functional; conditions: MCF7, 48 h, read-out: Survival
Summary of the method: (§1)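 Cells plated at 10⁴ per well and left 24 h to attach, then exposed for 48 h at 37 °C under 5% CO₂, with triplicate wells per concentration. Cells were fixed, washed and stained 30 min with 0.4% (wt/vol) SRB in 1% acetic acid. Unbound dye was removed with four 1% acetic acid washes and bound stain recovered in Tris-EDTA. Colour was read on an ELISA reader and expressed as surviving fraction.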

MCF7 [2] = assay: Cytotoxicity against human MCF7 cells assessed as cell survival at 25 uM after 48 hrs by sulforhodamine-B assay; format: functional; conditions: MCF7, 48 h, read-out: Survival; summary of the method: as §1
MCF7 [3] = assay: Cytotoxicity against human MCF7 cells assessed as cell survival at 50 uM after 48 hrs by sulforhodamine-B assay; format: functional; conditions: MCF7, 48 h, read-out: Survival; summary of the method: as §1
MCF7 [4] = assay: Cytotoxicity against human MCF7 cells assessed as cell survival at 100 uM after 48 hrs by sulforhodamine-B assay; format: functional; conditions: MCF7, 48 h, read-out: Survival; summary of the method: as §1
MCF7 [5] = assay: Cytotoxicity against human MCF7 cells after 48 hrs by sulforhodamine-B assay; conditions: MCF7, 48 h
Carbonic anhydrase 1 = Carbonic anhydrase 1 (Homo sapiens, UniProt P00915); assay: Inhibition of human recombinant carbonic anhydrase 1 preincubated for 15 mins by stopped-flow CO2 hydrase assay
Carbonic anhydrase 2 = Carbonic anhydrase 2 (Homo sapiens, UniProt P00918); assay: Inhibition of human recombinant carbonic anhydrase 2 preincubated for 15 mins by stopped-flow CO2 hydrase assay

Chain of Carbonic anhydrase 1 (P00915 whole entry): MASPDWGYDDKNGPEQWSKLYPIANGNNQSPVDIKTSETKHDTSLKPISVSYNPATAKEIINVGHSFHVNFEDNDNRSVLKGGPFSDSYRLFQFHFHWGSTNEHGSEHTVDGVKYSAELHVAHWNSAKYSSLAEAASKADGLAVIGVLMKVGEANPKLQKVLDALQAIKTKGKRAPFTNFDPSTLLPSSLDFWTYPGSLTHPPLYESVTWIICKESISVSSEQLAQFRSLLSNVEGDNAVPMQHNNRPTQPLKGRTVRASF

| Structure (SMILES) | Ki (Carbonic anhydrase 9) [µM] | viability at 10 µM (MCF7 [1]) [%] | viability at 25 µM (MCF7 [2]) [%] | viability at 50 µM (MCF7 [3]) [%] | viability at 100 µM (MCF7 [4]) [%] | IC50 (MCF7 [5]) [µM] | Ki (Carbonic anhydrase 1) [µM] | Ki (Carbonic anhydrase 2) [µM] |
| --- | --- | --- | --- | --- | --- | --- | --- | --- |
| N#Cc1c(-c2ccc(Br)cc2)cn(-c2ccc(S(N)(=O)=O)cc2)c1NC(=S)Nc1ccccc1 | 0.0624 | 30.8 | 23.5 | 22.7 | 21.7 | 7.29 |  |  |
| Nc1nc(=O)[nH]c2c1c(-c1ccc(Br)cc1)cn2-c1ccc(S(N)(=O)=O)cc1 | 0.0244 | 27 | 27.6 | 20.3 | 23.8 | 6.74 |  |  |
| Cc1nc(S)c2c(-c3ccc(Br)cc3)cn(-c3ccc(S(N)(=O)=O)cc3)c2n1 | 0.0054 | 23.6 | 21.8 | 19.8 | 23.1 | 6.74 |  |  |
| Cc1ccc(S(=O)(=O)Nc2c(C#N)c(-c3ccc(Br)cc3)cn2-c2ccc(S(N)(=O)=O)cc2)cc1 | 0.171 | 32.4 | 27.1 | 22.2 | 21.4 | 7.56 |  |  |
| NS(=O)(=O)c1ccc(-n2cc(-c3ccc(Br)cc3)c3c(=O)n(C(=O)c4ccccc4)c(-c4ccccc4)nc32)cc1 | 0.0065 | 36.6 | 31.8 | 28.4 | 26.8 | 8.11 | > 10 |  |
| N#Cc1c(-c2ccc(Br)cc2)cn(-c2ccc(S(N)(=O)=O)cc2)c1NC(=S)Nc1ccc(I)cc1 | 0.46 | 31.2 | 29 | 28.1 | 28.8 | 8.15 |  |  |
| N#Cc1c(-c2ccc(Br)cc2)cn(-c2ccc(S(N)(=O)=O)cc2)c1NC(=S)Nc1ccc(Cl)cc1 | 0.0903 | 28.8 | 25.7 | 26 | 29 | 8.12 |  |  |
| C/C(S)=N/c1c(C#N)c(-c2ccc(Br)cc2)cn1-c1ccc(S(N)(=O)=O)cc1 | 0.006 | 33 | 31.2 | 30 | 29.9 | 8.11 |  |  |
| CC(=O)CC(=O)Nc1c(C#N)c(-c2ccc(Br)cc2)cn1-c1ccc(S(N)(=O)=O)cc1 | 0.0055 | 29 | 28.2 | 28 | 29.1 | 8.11 |  |  |
| N#Cc1c(-c2ccc(Br)cc2)cn(-c2ccc(S(N)(=O)=O)cc2)c1NC(=O)c1ccc(Br)cc1 |  | 35.8 | 32.7 | 24.9 | 25.4 | 7.56 |  |  |
| Nc1nc(=S)[nH]c2c1c(-c1ccc(Br)cc1)cn2-c1ccc(S(N)(=O)=O)cc1 | 0.0429 | 23.1 | 25.5 | 19.9 | 25 | 6.46 |  |  |
| NS(=O)(=O)c1ccc(-n2cc(-c3ccc(Br)cc3)c3c(=O)n(C(=O)c4ccc(Cl)cc4)c(-c4ccc(Cl)cc4)nc32)cc1 | 0.488 | 54.9 | 29.3 | 20.1 | 29.5 | 13.1 | > 10 | > 10 |
| N#Cc1c(-c2ccc(Br)cc2)cn(-c2ccc(S(N)(=O)=O)cc2)c1NC(=S)Nc1ccc(Br)cc1 |  | 29.8 | 28 | 27.7 | 29 | 8.15 |  |  |
| N#Cc1c(-c2ccc(Br)cc2)cn(-c2ccc(S(N)(=O)=O)cc2)c1N |  |  |  |  |  | 7.56 |  |  |
| Cc1ccc(-n2c(=S)[nH]c3c(c(-c4ccc(Br)cc4)cn3-c3ccc(S(N)(=O)=O)cc3)c2=N)cc1 |  | 25 | 24.2 | 22.9 | 24.5 | 6.46 |  |  |
| NS(=O)(=O)c1ccc(-n2cc(-c3ccc(Br)cc3)c3c(=S)[nH]c(=S)[nH]c32)cc1 | 0.0071 | 33.7 | 29.4 | 21.9 | 22.5 | 7.56 |  |  |
| N#Cc1c(-c2ccc(Br)cc2)cn(-c2ccc(S(N)(=O)=O)cc2)c1NS(=O)(=O)c1ccccc1 | 0.849 | 27.2 | 29 | 20.2 | 23.2 | 7.01 |  |  |
| N#Cc1c(-c2ccc(Br)cc2)cn(-c2ccc(S(N)(=O)=O)cc2)c1NC(=S)Nc1ccc(S(N)(=O)=O)cc1 | 0.0512 | 31.1 | 29.1 | 25.5 | 27.6 | 8.13 |  |  |
| N#Cc1c(-c2ccc(Br)cc2)cn(-c2ccc(S(N)(=O)=O)cc2)c1NC(=S)Nc1ccc([N+](=O)[O-])cc1 | 0.0866 | 28 | 27.6 | 25.5 | 26 | 8.11 |  |  |
| COc1ccc(NC(=S)Nc2c(C#N)c(-c3ccc(Br)cc3)cn2-c2ccc(S(N)(=O)=O)cc2)cc1 |  | 26.2 | 26.3 | 24.9 | 21.7 | 7.01 |  |  |
